# Sampled rows, rich in hits. Any-hit rate of the full collection: about 2.8%.
# SR-BI HDL uptake – blocks mouse SR-BI lipid uptake from DiI-HDL; AID 488896; inhibition, % at 12.5 µM; ldlA[mSR-BI] CHO cells, DiI-HDL uptake fluorescence, 3 h; 0.96% of 320,000 active; Q61009;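 active = mean replicate inhibition of at least 70% and a set share of replicates each scoring 70 or more; inconclusive = meets just one of the two criteria; inactive = fails both criteria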;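 note: 0% = median of neutral control wells and 100% = median of positive control wells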
# CAL PDZ FP-1 – blocks peptide binding to human CAL PDZ domain; inhibition, % at 20 µM; 0.02% of 330,000 active; purified CAL PDZ, TMR-peptide fluorescence polarization, 1 h;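 active = highest replicate inhibition of at least 40%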;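 note: plate controls were DMSO neutral control wells for no effect and unlabeled competitor peptide control wells for full effect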
#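 Material: tagged CAL PDZ protein CerCALP, purified; buffer or medium: sodium phosphate/NaCl buffer pH 7.4 with TCEP, IgG, Thesit; also added: fluorescent TMR peptide probe; schedule: 1 h incubation at room temperature before polarization reading; technique: fluorescence polarization from S- and P-plane intensities, G-factor corrected; control set: unlabelled peptide and DMSO controls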
# CAL PDZ FP-2 – CAL PDZ (human) peptide binding inhibition | inhibition, % at 24.9 µM | purified CAL PDZ, TMR-peptide fluorescence polarization, 1 h | 0.92% of 300,000 active | Q9HD26;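 active = mean inhibition of at least 30% with at least half of replicates also reaching 30%; inconclusive = no clear call, values can overlap the other calls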;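 note: 0% = DMSO neutral control and 100% = excess unlabeled competitor peptide PRC23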
# SR-BI DiI-HDL act – SR-BI HDL lipid transfer activation; CHO ldlA[mSR-BI] cells, DiI-HDL uptake fluorescence, 3 h; 100 = double the neutral-control signal; activation, % at 12.5 µM; 0.096% of 320,000 active;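 active = mean replicate activation of at least 60% and every replicate at or above 60%; inconclusive = mean or all-replicate condition met, but not both; inactive = mean below 60% and not all replicates reaching 60%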;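 note: 0% = median plate neutral-control signal and 100% = twice that signal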
#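 system = CHO ldlA[mSR-BI] cells, LDL receptor-null, SR-BI overexpressing | medium = Ham's F12 with 0.5% BSA, HEPES 25 mM, pH 7.4 | probe or stimulus = DiI-HDL 10 µg/mL | compound dosing = single-point compound dose | incubation = compound exposure 3 h, 37 °C | technique = DiI fluorescence, bottom read | read-out = cell-associated DiI fluorescence as measure of HDL uptake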
# dFosB act – activators of mouse delta FosB homodimer | purified delta FosB, TAMRA-CDK5 oligo fluorescence polarization; percent of positive-control signal above neutral wells | activation, % at 25 µM | 0.99% of 340,000 active;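 active = mean activation above about 17%, with every replicate also reaching it, limit read from the data, passing the limit was not always enough; inconclusive = only one of the two conditions met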
# Target sequence (P13346 whole entry, looked up): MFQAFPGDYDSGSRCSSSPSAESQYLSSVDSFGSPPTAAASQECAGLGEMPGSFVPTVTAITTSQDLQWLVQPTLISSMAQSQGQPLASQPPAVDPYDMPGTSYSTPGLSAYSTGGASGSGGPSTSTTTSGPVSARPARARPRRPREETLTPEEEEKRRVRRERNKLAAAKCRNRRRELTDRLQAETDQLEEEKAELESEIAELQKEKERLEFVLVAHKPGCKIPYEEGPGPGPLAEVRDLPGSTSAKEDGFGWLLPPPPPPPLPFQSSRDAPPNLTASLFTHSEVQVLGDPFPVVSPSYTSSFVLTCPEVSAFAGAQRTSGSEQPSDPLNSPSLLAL
# Numbers without * were called inactive; ? = inconclusive; / = no result shown; + = active, no number.
SMILES,SR-BI HDL uptake,CAL PDZ FP-1,CAL PDZ FP-2,SR-BI DiI-HDL act,dFosB act
COc1ccc(C2CC(c3cccc(Cl)c3)=NN2c2ccc(S(N)(=O)=O)cc2)cc1 (centres undefined),76.8*,0.6,0.1,-76.8,-2.5
O=C(Oc1c(CN2CCOCC2)cc(Cl)c2cccnc12)c1ccccc1,-8.3,-0.3,47.4*,8.3,-7.9
CCOc1ccc(N2C(=O)CN(CC(=O)OC)C2=S)cc1,16.8,-1.4,-4.0,-16.8,2.0
O=C(CSc1nc2cccnc2n1Cc1ccccc1)NCc1ccco1,-23.6,/,65.1*,23.6,-1.8
O=C1NC(=O)C(CSc2ccccc2)(c2ccccc2)N1 (centres undefined),-13.5,-0.1,42.3*,13.5,-3.1
CN(CC(=O)Nc1ccc(F)c(F)c1F)C(=O)c1cc(-c2ccncc2)nc2ccccc12,21.8,-2.6,-4.0,-21.8,-2.8
Cc1nc(N2CCCCC2)c2c(C)c(C(=O)Nc3ccccc3C(F)(F)F)sc2n1,39.3,-3.3,-4.3,-39.3,-13.1
CCOc1ccc(/C=C2\SC(=S)N(CC(=O)Nc3ccccn3)C2=O)cc1,10.6,-1.0,-2.9,-10.6,21.8*
CC(=O)c1cc(Cl)ccc1OCC(=O)Nc1cccc(S(=O)(=O)N2CCCC2)c1,17.3,-0.6,50.2*,-17.3,-8.4
Cc1ccc(C)c(-n2cc(CNCCc3cnccn3)c(-c3ccccc3)n2)c1,/,-0.9,52.8*,/,-7.5
Cc1[nH]c2ccccc2c1C(=O)CCl,-14.2,-0.5,62.6*,14.2,-0.1
Cc1nnc(SCC(=O)c2ccc(S(=O)(=O)N3CCOCC3)cc2)n1-c1ccccc1,-21.1,0.8,73.2*,21.1,-0.4
COc1cccc(C(=O)/C=C/Nc2cc(C)ccc2O)c1,92.1*,-0.8,-0.5,-92.1,-5.5
COc1ccc(/C=C/C(=O)Nc2cccc(N3CCOCC3)c2)cc1OC,75.6*,-0.3,-5.6,-75.6,-3.7
CN(C)CCNc1ccc2nnn3c4ccc(O)cc4c(=O)c1c23,-30.9,-4.2,-11.4,30.9,-54.4
O=C1CC(c2cccc(Cl)c2)Cc2nc(N3CCN(c4ccccc4)CC3)ncc21 (centres undefined),/,-2.3,4.3,/,-8.3
Cc1cc(C)c(OCC(=O)OCC(=O)NCCC2=CCCCC2)c(C)c1,-24.1,-0.1,-3.4,24.1,-13.0
O=C1CN(O)C=C2N=c3ccccc3=C2N1c1ccc([N+](=O)[O-])cc1,4.9,-1.5,76.6*,1.9,-4.4
COc1ccccc1CCC(=O)Nc1ccc2c(c1)CN(Cc1ccc(C)o1)CC2,81.1*,-1.1,-1.9,-81.1,-12.4
O=C1C=CC(=O)N1Cc1ccccn1,-42.5,-0.7,/,42.5,-3.3
Cc1cc(/C=N/NC(=O)c2ccncc2)c(C)n1-c1cccc(C(F)(F)F)c1,74.2*,0.8,0.6,-74.2,-9.4
COc1cccc(CN2CCC(n3nccc3NC(=O)CCCc3ccccc3)CC2)c1,-14.9,0.0,-2.1,14.9,-9.7
[O-][n+]1cccc2cccc(O)c21,-26.9,-0.1,48.9*,26.9,3.0
Cc1ccc(Nc2cc(C)nc3ncnn23)c(C)c1,-4.6,/,-3.1,4.6,-2.0
CC(C)CNC(=O)COC(=O)c1n[nH]c2ccccc12,-51.2,8.1,60.9*,51.2,-10.7
SMILES,SR-BI HDL uptake,CAL PDZ FP-1,CAL PDZ FP-2,SR-BI DiI-HDL act,dFosB act
Cc1ccc2nc(N/N=C\c3ccc([N+](=O)[O-])o3)nc(-c3ccccc3)c2c1,60.7,0.0,/,-60.7,-0.5
Cc1nc(C)c(-c2nnc(-c3ccccc3Cl)o2)cc1C(=O)NN,/,-1.4,1.4,/,-17.9
O=C(NNC(=O)c1cc2ccccc2o1)c1ccc(F)cc1,-14.0,-3.6,-1.1,14.0,0.2
Cc1ccc(CCNC(=O)CCn2c(=O)c3cccn3c3ccc(F)cc32)cc1,11.6,-0.7,38.9*,-11.6,7.9
CCN(CCCNC(=O)CNC(=O)c1nn(-c2ccc(OC)c(OC)c2)c(=O)c2ccccc12)c1ccccc1,/,-1.2,3.7,/,-11.4
CCn1c(SCC(=O)NCc2ccco2)nc2cccnc21,-12.7,/,-1.0,12.7,-2.2
Nc1ccc2c(c1)Cc1cc([N+](=O)[O-])ccc1-2,25.9,-1.8,-2.7,-25.9,1.6
O=C(O)c1ccc(/C=N/NC(=O)c2cc(-c3ccc4c5c(cccc35)CC4)n[nH]2)cc1,1.4,-9.6,5.8,-1.4,3.1
CCOC(=O)CC1COCCN1Cc1cn[nH]c1-c1cc(OC)c(OC)c(OC)c1 (centres undefined),/,-1.5,-6.9,/,-1.6
Cc1cccc(NC(=O)c2cc(-c3cc(C)cc(C)c3O)n[nH]2)c1,72.3*,/,-3.4,-72.3,12.4
NC(=S)N/N=C/c1ccc(-c2ccc(Cl)c(Cl)c2)o1,85.5*,-0.2,-2.0,-85.5,-5.1
Cc1c(CN2CCC(CO)(CCOc3ccccc3)CC2)[nH]c2c(Cl)cccc12,/,-5.3,-5.4,/,21.3*
O=c1cc(-c2ccccc2F)nc(-c2ccccc2F)o1,-29.1,-1.9,34.0*,29.1,-2.7
CCCCN1C(=O)/C(=C/C=C2\SCCN2C)SC1=S,71.1*,0.2,3.2,-71.1,-2.8
COc1ccc(Br)cc1/C=N/NC(=O)c1ccc(OC)c(OC)c1,92.4*,-2.6,-5.9,-92.4,-24.7
Cc1ccc(N=Nc2ccc(O)c(/C=N\NC(=O)c3ccc(N)cc3)c2)cc1C,114.7*,-3.2,0.3,-114.7,46.8*
Cc1cccc(NC(=O)c2sc3nc(-c4ccccc4)cn3c2C)n1,12.4,-0.7,-1.2,-12.4,-1.1
CCCCc1ccc(N=N/C(C(=O)Nc2cc(OC)c(NC(C)=O)cc2OC)=C(/C)O)cc1,87.1*,-0.1,-18.5,-87.1,-0.4
CCOc1ccc(NC(=O)Cn2nnc(C(=O)NCCc3ccc(OC)c(OC)c3)c2N)cc1,74.4*,-2.1,-6.5,-74.4,32.3*
COc1cccc(CSc2nnc(-c3ccncc3)n2C)c1,12.3,-0.1,40.0*,-12.3,1.7

# Bioassay records (PubChem BioAssay)
